Experimental data: ChEMBL document CHEMBL1145176, “Somatostatin receptor 1 selective analogues: 2. N(alpha)-Methylated scan” (J Med Chem, 2005)
Values joined by “and” are separate entries in the source; they are usually repeats but may differ in a detail not shown here. Identical values can stand only once. Positions of bridges follow the written chain, without caps; N, C: chain ends. Non-standard residues stand in square brackets, D forms with d. Residues, ends and D or L forms follow the SMILES beside them. NMePhe(4-CH2NHiPr) = CN[C@@H](Cc1ccc(CNC(C)C)cc1)C(=O)O; Phe(4-CH2NHiPr) = CC(C)NCc1ccc(C[C@H](N)C(=O)O)cc1

Key:
[1] = molecular target: Somatostatin receptor type 1 (Homo sapiens, UniProt P30872); assay: Inhibition of [Leu8,D-Trp22,125I-Tyr25]SRIF-28 binding to human somatostatin receptor type 1
Somatostatin receptor type 1, sequence (P30872 whole entry): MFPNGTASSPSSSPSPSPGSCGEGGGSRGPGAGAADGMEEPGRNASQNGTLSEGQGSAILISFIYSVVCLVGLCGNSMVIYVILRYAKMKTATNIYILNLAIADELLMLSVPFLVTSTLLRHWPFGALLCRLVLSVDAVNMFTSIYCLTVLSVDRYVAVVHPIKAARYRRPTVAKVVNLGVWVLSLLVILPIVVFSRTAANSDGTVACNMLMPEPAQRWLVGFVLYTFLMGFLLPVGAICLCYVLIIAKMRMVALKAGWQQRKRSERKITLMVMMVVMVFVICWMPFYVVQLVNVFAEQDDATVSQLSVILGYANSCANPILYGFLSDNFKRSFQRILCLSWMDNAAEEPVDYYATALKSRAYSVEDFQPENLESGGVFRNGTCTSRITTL

[2] = molecular target: Somatostatin receptor type 3 (Homo sapiens, UniProt P32745); assay: Inhibition of [Leu8,D-Trp22,125I-Tyr25]SRIF-28 binding to human somatostatin receptor type 3
Somatostatin receptor type 3, sequence (P32745 whole entry): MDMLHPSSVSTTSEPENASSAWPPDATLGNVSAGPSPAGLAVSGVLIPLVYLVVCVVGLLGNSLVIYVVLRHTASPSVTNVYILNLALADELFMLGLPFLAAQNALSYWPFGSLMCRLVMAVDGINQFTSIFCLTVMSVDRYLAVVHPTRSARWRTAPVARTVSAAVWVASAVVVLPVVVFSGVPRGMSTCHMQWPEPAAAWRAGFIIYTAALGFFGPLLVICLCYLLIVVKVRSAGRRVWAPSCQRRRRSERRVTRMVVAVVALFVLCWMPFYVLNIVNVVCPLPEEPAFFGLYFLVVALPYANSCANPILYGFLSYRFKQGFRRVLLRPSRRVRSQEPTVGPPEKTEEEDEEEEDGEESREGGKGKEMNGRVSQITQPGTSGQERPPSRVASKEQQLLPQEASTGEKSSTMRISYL

[3] = molecular target: Somatostatin receptor type 5 (Homo sapiens, UniProt P35346); assay: Inhibition of [Leu8,D-Trp22,125I-Tyr25]SRIF-28 binding to human somatostatin receptor type 5
Somatostatin receptor type 5, sequence (P35346 whole entry): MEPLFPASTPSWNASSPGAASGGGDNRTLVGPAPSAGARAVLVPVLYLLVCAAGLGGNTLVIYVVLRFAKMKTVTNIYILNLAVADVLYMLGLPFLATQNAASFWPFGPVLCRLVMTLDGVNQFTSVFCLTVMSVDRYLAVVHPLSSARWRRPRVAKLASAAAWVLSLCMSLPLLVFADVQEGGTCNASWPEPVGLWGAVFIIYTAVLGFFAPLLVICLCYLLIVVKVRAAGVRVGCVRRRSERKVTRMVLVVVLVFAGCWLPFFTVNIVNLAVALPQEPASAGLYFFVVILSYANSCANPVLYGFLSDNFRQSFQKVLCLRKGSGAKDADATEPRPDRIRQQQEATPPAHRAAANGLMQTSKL

[4] = molecular target: Somatostatin receptor type 2 (Homo sapiens, UniProt P30874); assay: Inhibition of [Leu8,D-Trp22,125I-Tyr25]SRIF-28 binding to human somatostatin receptor type 2
Somatostatin receptor type 2, sequence (P30874 whole entry): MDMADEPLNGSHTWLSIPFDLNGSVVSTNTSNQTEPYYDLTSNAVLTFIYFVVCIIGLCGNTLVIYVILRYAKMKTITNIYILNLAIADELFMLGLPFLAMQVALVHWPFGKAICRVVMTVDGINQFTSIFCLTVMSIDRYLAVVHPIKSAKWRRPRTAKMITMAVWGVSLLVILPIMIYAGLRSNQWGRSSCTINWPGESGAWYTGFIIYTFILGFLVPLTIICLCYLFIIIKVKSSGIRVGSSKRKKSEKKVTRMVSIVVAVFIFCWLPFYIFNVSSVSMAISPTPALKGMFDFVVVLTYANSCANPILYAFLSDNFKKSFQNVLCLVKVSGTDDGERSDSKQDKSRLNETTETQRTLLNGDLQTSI

[5] = molecular target: Somatostatin receptor type 4 (Homo sapiens, UniProt P31391); assay: Inhibition of [Leu8,D-Trp22,125I-Tyr25]SRIF-28 binding to human somatostatin receptor type 4
Somatostatin receptor type 4, sequence (P31391 whole entry): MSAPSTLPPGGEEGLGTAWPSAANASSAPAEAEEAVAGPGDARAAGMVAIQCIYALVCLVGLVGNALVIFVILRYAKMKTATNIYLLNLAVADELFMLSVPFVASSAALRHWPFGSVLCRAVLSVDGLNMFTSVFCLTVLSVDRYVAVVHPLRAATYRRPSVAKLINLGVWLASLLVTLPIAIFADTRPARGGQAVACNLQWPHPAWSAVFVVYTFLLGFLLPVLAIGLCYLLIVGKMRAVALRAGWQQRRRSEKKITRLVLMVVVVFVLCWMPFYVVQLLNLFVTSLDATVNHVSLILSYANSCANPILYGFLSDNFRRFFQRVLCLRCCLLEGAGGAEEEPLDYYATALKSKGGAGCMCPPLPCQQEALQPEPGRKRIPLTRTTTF

CHO-K1 [6] = assay: Concentration for inhibition of forskolin-stimulated cAMP accumulation in CCL39 cells; type: functional, cell-based, Cricetulus griseus
How it was run: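 CCL39 cells stably expressing human sst1, seeded in poly-D-lysine-coated 96-well plates at 2 × 10^4 cells/well, grown 24 h. Preincubated 30 min at 37 °C in medium with 0.5 mM IBMX, then 30 min at 37 °C with 0.5 mM IBMX, 7.5 µM forskolin and varying peptide concentrations. Lysed; cAMP measured by scintillation proximity assay. Three independent experiments in triplicate; EC50 from concentration-response curves.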

CHO-K1 [7] = assay: Inhibition of forskolin-stimulated cAMP accumulation in CCL39 cells; type: functional, Cricetulus griseus
How it was run: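 CCL39 cells stably expressing human sst1 were seeded at 2 × 10^4 cells/well on poly-D-lysine plates and grown 24 h. Cells were preincubated 30 min at 37 °C with 0.5 mM IBMX, then exposed 30 min at 37 °C to IBMX ± 7.5 µM forskolin plus graded compound concentrations. Lysate cAMP was read by scintillation proximity assay and expressed as % forskolin-stimulated level. EC50 came from three independent experiments in triplicate, with SRIF-28 as positive control.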

IC50 [1]	IC50 [2]	IC50 [3]	IC50 [4]	IC50 [5]	Compound	EC50 (CHO-K1 [6])	Inhibition (CHO-K1 [7])
0.014 µM	> 1 µM	> 1 µM	> 1 µM	> 1 µM	CN[C@H]1CSSC[C@@H](C(=O)O)NC(=O)[C@H](CO)NC(=O)[C@H]([C@@H](C)O)NC(=O)[C@H](Cc2ccccc2)NC(=O)[C@H]([C@@H](C)O)NC(=O)[C@H](Cc2ccc(CNC(C)C)cc2)NC(=O)[C@@H](Cc2c[nH]c3ccccc23)NC(=O)[C@H](Cc2ccccc2)NC(=O)[C@H](Cc2ccccc2)NC(=O)[C@H](CCCCN)NC1=O	–	–
0.075 µM	> 1 µM	> 1 µM	> 1 µM	> 1 µM	CC(C)NCc1ccc(C[C@@H]2NC(=O)[C@@H](Cc3c[nH]c4ccccc34)NC(=O)[C@H](Cc3ccccc3)NC(=O)[C@H](Cc3ccccc3)NC(=O)[C@H](CCCCN)NC(=O)[C@@H](N)CSSC[C@@H](C(=O)O)NC(=O)[C@H](CO)NC(=O)[C@H]([C@@H](C)O)N(C)C(=O)[C@H](Cc3ccccc3)NC(=O)[C@H]([C@@H](C)O)NC2=O)cc1	–	–
0.0033 µM	> 1 µM	> 1 µM	> 1 µM	0.562 µM	CC(C)NCc1ccc(C[C@@H]2NC(=O)[C@H](N(C)C(=O)c3ccc4ccccc4c3)NC(=O)[C@H](Cc3ccccc3)NC(=O)[C@H](Cc3ccccc3)NC(=O)[C@H](CCCCN)NC(=O)[C@@H](N)CSSC[C@@H](C(=O)O)NC(=O)[C@H](CO)NC(=O)[C@H]([C@@H](C)O)NC(=O)[C@H](Cc3ccc(O)cc3)NC(=O)[C@H]([C@@H](C)O)NC2=O)cc1	–	–
0.0067 µM	0.536 µM	> 1 µM	> 1 µM	0.435 µM	CC(C)NCc1ccc(C[C@@H]2NC(=O)[C@H](N(C)C(=O)c3ccc4ccccc4c3)NC(=O)[C@H](Cc3ccccc3)NC(=O)[C@H](Cc3ccccc3)NC(=O)[C@H](CCCCN)NC(=O)[C@@H](N)CSSC[C@@H](C(=O)O)NC(=O)[C@H](CO)NC(=O)[C@H]([C@@H](C)O)NC(=O)[C@H](Cc3ccc(O)c(I)c3)NC(=O)[C@H]([C@@H](C)O)NC2=O)cc1	–	–
–	–	–	–	–	CSCC[C@H](NC(=O)[C@H](C)NC(=O)[C@@H]1CCCN1C(=O)[C@H](CC(N)=O)NC(=O)[C@H](CO)NC(=O)[C@H](CC(N)=O)NC(=O)[C@H](C)NC(=O)[C@@H](N)CO)C(=O)N[C@@H](C)C(=O)N1CCC[C@H]1C(=O)N[C@@H](CCCNC(=N)N)C(=O)N[C@@H](CCC(=O)O)C(=O)N[C@@H](CCCNC(=N)N)C(=O)N[C@@H](CCCCN)C(=O)N[C@@H](C)C(=O)NCC(=O)N[C@H]1CSSC[C@@H](C(=O)O)NC(=O)[C@H](CO)NC(=O)[C@H]([C@@H](C)O)NC(=O)[C@H](Cc2ccccc2)NC(=O)[C@H]([C@@H](C)O)NC(=O)[C@H](CCCCN)NC(=O)[C@H](Cc2c[nH]c3ccccc23)NC(=O)[C@H](Cc2ccccc2)NC(=O)[C@H](Cc2ccccc2)NC(=O)[C@H](CC(N)=O)NC(=O)[C@H](CCCCN)NC1=O [listing 1 of 2 here]	0.00018 µM and 0.00077 µM	–
–	–	–	–	–	CSCC[C@H](NC(=O)[C@H](C)NC(=O)[C@@H]1CCCN1C(=O)[C@H](CC(N)=O)NC(=O)[C@H](CO)NC(=O)[C@H](CC(N)=O)NC(=O)[C@H](C)NC(=O)[C@@H](N)CO)C(=O)N[C@@H](C)C(=O)N1CCC[C@H]1C(=O)N[C@@H](CCCNC(=N)N)C(=O)N[C@@H](CCC(=O)O)C(=O)N[C@@H](CCCNC(=N)N)C(=O)N[C@@H](CCCCN)C(=O)N[C@@H](C)C(=O)NCC(=O)N[C@H]1CSSC[C@@H](C(=O)O)NC(=O)[C@H](CO)NC(=O)[C@H]([C@@H](C)O)NC(=O)[C@H](Cc2ccccc2)NC(=O)[C@H]([C@@H](C)O)NC(=O)[C@H](CCCCN)NC(=O)[C@H](Cc2c[nH]c3ccccc23)NC(=O)[C@H](Cc2ccccc2)NC(=O)[C@H](Cc2ccccc2)NC(=O)[C@H](CC(N)=O)NC(=O)[C@H](CCCCN)NC1=O [listing 2 of 2 here]	–	>81% and >49%
0.01 µM	1.03 µM	> 1 µM	> 1 µM	0.226 µM	CC(C)NCc1ccc(C[C@H]2C(=O)N[C@@H]([C@@H](C)O)C(=O)N[C@@H](Cc3ccccc3)C(=O)N[C@@H]([C@@H](C)O)C(=O)N[C@@H](CO)C(=O)N[C@H](C(=O)O)CSSC[C@H](N)C(=O)N[C@@H](CCCCN)C(=O)N[C@@H](Cc3ccccc3)C(=O)N[C@@H](Cc3ccccc3)C(=O)N[C@H](Cc3c[nH]c4ccccc34)C(=O)N2C)cc1 (H-CKFF[dW][NMePhe(4-CH2NHiPr)]TFTSC-OH; disulfide 1-11)	–	–

Compound	IC50 [1]	IC50 [2]	IC50 [3]	IC50 [4]	IC50 [5]	EC50 (CHO-K1 [6])	Inhibition (CHO-K1 [7])
CC(C)NCc1ccc(C[C@@H]2NC(=O)[C@H](Cc3c[nH]c4ccccc34)NC(=O)[C@H](Cc3ccccc3)NC(=O)[C@H](Cc3ccccc3)NC(=O)[C@H](CCCCN)NC(=O)[C@@H](N)CSSC[C@@H](C(=O)O)NC(=O)[C@H](CO)NC(=O)[C@H]([C@@H](C)O)NC(=O)[C@H](Cc3ccc(O)cc3)NC(=O)[C@H]([C@@H](C)O)NC2=O)cc1 (H-CKFFW[Phe(4-CH2NHiPr)]TYTSC-OH; disulfide 1-11)	0.015 µM	> 1 µM	> 1 µM	> 1 µM	0.384 µM	–	–
